MrgX1 antagonist – antagonists of human MrgX1 receptor. MRGX1-HEK293 calcium flux, Fluo-4, BAM8-22 antagonism; stronger effect = lower value. actives 1.3% (n = 310,000). Q96LB2. B-score at 10 µM;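 active means calcium-response B-score plate-corrected more than 3 library SD below zero, starting fluorescence within 5 deviations, no agonist response on first addition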;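 further: peak minus trough fluorescence over baseline after final BAM8-22 challenge near maximal dose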
MrgX1 allo act – allosterically activates human MrgX1 receptor signaling; Q96LB2; AID 588675; B-score at 10 µM; MrgX1-HEK293, Fluo-4 calcium flux, FDSS; stronger effect = higher value; actives 0.63% (n = 310,000);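 active means plate-corrected calcium response at least 3 library SD above typical, normal starting fluorescence, not activating the receptor alone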;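 further: compound read alongside a low EC10 to EC30 dose of BAM8-22 agonist; peak minus trough fluorescence over baseline measured at the second addition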
PHOSPHO1 inh – inhibitors of human PHOSPHO1 phosphatase; Q8TCT1; recombinant PHOSPHO1, absorbance phosphatase assay; inhibition, % at 13.3 µM; actives 1.1% (n = 290,000); AID 1565; in the data active means inhibition above about 60%
RGS4 act – potentiators or activators of RGS4. HEK293 M3R/inducible RGS4, carbachol calcium flux Fluo4; stronger effect = lower value. B-score at 10 µM. actives 0.92% (n = 310,000);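 active means B-score of the integrated calcium signal more than 4 SD below the library mean, with starting fluorescence not abnormally high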;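 further: negative B-score means reduced calcium response which marks RGS4 activation or potentiation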
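Material: Inducible-RGS4 HEK293 cells carrying M3 receptor; also added: carbachol at ECmax as muscarinic agonist stimulus; incubation: compound preincubation 20 min at room temperature before agonist; signal: Fluo4-AM (2 µM) calcium-flux fluorescence, kinetic read; measure: integrated calcium ratio converted to B score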
MrgX1 agonist – human MrgX1 receptor agonism, primary screen; actives 0.44% (n = 310,000); B-score at 10 µM; Q96LB2; MrgX1-HEK293 cells, Fluo-4 calcium fluorescence, agonist mode; stronger effect = higher value;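 active means calcium response B-score plate-corrected fluorescence ratio at least 3 library SD, with starting fluorescence B-score inside 5 SD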
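Material – MrgX1-expressing HEK293 cells · Input – 15,000 cells seeded per well · Dosing – compound as first of three additions · Times – overnight seeding, then 1 h dark dye loading · Measured by – kinetic Fluo-4 NW fluorescence of intracellular calcium · Read-out – B-scored fluorescence response ratio · Benchmarks – positive and negative control wells on each plate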
RGS4 block – inhibitors of human RGS4; P49798; HEK293 M3R/RGS4 inducible, Fluo-4 calcium flux; stronger effect = higher value; triggered by carbachol at its EC20; B-score at 10 µM; actives 0.45% (n = 310,000); AID 463165;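 active means B-score, a plate-corrected calcium signal, over three deviations above library mean, with baseline fluorescence within five deviations of library mean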;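 further: RGS4 expression induced by doxycycline in cells with stable M3 receptor; B-score is computed from the integrated fluorescence ratio over baseline after carbachol; higher B-score means a larger calcium signal and so more RGS4 inhibition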
Target sequence (P49798 whole entry, looked up): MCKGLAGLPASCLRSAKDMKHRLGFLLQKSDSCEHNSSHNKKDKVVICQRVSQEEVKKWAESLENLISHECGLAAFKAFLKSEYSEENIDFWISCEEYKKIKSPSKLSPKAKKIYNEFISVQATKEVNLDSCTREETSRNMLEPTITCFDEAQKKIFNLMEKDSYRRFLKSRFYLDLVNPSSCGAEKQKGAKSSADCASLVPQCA
The depositor's hits bear a star; i = inactive; . = not tested or not shown. An excerpt weighted towards active compounds, which were near 4.5% of everything screened.

SMILES	MrgX1 antagonist	MrgX1 allo act	PHOSPHO1 inh	RGS4 act	MrgX1 agonist	RGS4 block
COc1cc(N2C(=O)C=CC2=O)c(OC)cc1Cl	i	i	38.6	-7.09*	i	i
COc1ccc(-c2cc3ccccc3nc2N)cc1OC	i	i	37.5	i	i	i
CC(C)CNC(=O)CN(c1cccc(Cl)c1)S(C)(=O)=O	i	i	32.3	i	i	i
CN(c1ccccc1)c1ccc(/C=C(\CCC(=O)O)c2nc3ccccc3s2)cc1[N+](=O)[O-]	-7.45*	i	-5.7	i	i	i
CC1CCC(C(C)C)C(OC(=O)Cn2c(-c3ccccc3)[n+](C)c3ccccc32)C1 (stereo not drawn)	-7.51*	i	0.2	i	i	i
O=C(c1ccccc1NS(=O)(=O)c1cccc([N+](=O)[O-])c1)N1CCCC1	i	i	37.7	i	i	i
COc1ccc(OCc2cc(C(=O)N(C)C3CCOCC3)no2)c2ccccc12	i	i	61.6*	i	i	i
COC(=O)c1ccc(C(=O)OC)c(NC(=O)CN(c2ccc3c(c2)OCO3)S(C)(=O)=O)c1	i	i	-1.4	i	i	i
Cc1ccc(NC(=O)c2ccc3c(c2)C(=O)N(Cc2cccnc2)C3=O)c(C)c1	i	i	61.0*	i	i	i
COc1nc(Nc2cccc(F)c2)nc(OC)n1	i	i	3.1	i	i	i
O=C(N/N=C/C(Br)=C/c1ccccc1)c1ccccc1F	i	7.04*	6.3	i	i	i
CCOC(=O)C1(CCOc2ccccc2)CCN(Cc2ccc(O)cc2)CC1	i	i	13.9	i	i	i
N#CC(C(=O)NC1CC1)c1nc2ccccc2nc1N1CCCC1 (stereo not drawn)	i	i	8.8	i	i	i
O=S1(=O)N=C(N2CCc3ccccc3C2)c2ccccc21	i	i	18.5	-7.41*	i	i
S=c1[nH]nc(-c2ccccn2)n1/N=C/c1ccc(-c2ccccc2Br)o1	.	.	61.6*	i	.	i
Cc1nnc2sc(SCC(=O)N3CCC(C)CC3)nn2c1=O	i	i	65.8*	i	i	i
O=C(NCc1ccncc1)/C(=N/O)c1ccccc1	-5.74*	i	7.6	i	i	i
O=C(CCCn1c(=S)[nH]c2cc3c(cc2c1=O)OCO3)N1CCN(c2ccc(F)cc2)CC1	i	i	68.7*	i	i	i
CCC(c1nnc(SCC(=O)NCCc2ccc(OC)c(OC)c2)n1Cc1ccccc1)N(C)C (stereo not drawn)	i	i	46.4	i	i	i
CCn1cc(/C=C(\NC(=O)c2ccc(OC)c(OC)c2)C(=O)NCCCN2CCOCC2)c2ccccc21	.	.	31.3	i	.	i
CCN(CC)C(=O)CSc1nnnn1-c1ccc(F)c(Cl)c1	i	i	47.0	i	i	i
CCOC(=O)N1CCN(C(=O)c2cn(CC)c3cc(N4CCN(C)CC4)c(F)cc3c2=O)CC1	-7.59*	i	-15.8	i	i	i
COc1ccc(-n2c(SCC(=O)N/N=C(\C)c3cccnc3)nc3ccccc3c2=O)cc1	i	i	32.1	i	i	i
COc1cccc(/C=c2\sc3nc(-c4cccs4)nn3c2=O)c1OC	i	i	70.6*	i	i	i
O=C1/C(=C/c2ccccc2F)SC(=S)N1CCC(=O)N1CCCCC1CCO (stereo not drawn)	i	i	64.0*	i	i	i
CCOC(=O)N1CCN(C(=O)CCCn2c(=S)[nH]c3ccccc3c2=O)CC1	i	i	-5.8	i	i	i
CCOc1cc(/C=N\NC(=O)CN2CCOCC2)ccc1OCc1ccc(F)cc1	i	i	8.7	i	i	i
